Test results published in ChEMBL document CHEMBL4732155 (Eur J Med Chem, 2021).
pIC50: −log10 of the molar value. Activity calls are given as the source filed them. The rule behind the calls is not given here.

How the values were obtained:
[1] = Effect on KEAP1 expression in human HCT-116 cells at 15 uM measured after 6 hrs by LC-MS/MS analysis relative to control; type: functional
Outline: (§1)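 HCT116 cells treated 6 h with DMSO, 15 μM or 30 μM compound, then pelleted. Peptides (1 μg) separated on a 25 cm C18 nano-column with a 136 min gradient and analysed by label-free LC-MS/MS on an Orbitrap Eclipse. Searched against the UniProt human database and quantified from normalized abundance. Two independent biological replicates per group; log2 fold change versus DMSO, p < 0.05.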

[2] = Effect on AP2M1 expression in human HCT-116 cells at 15 uM measured after 6 hrs by LC-MS/MS analysis relative to control; type: functional; outline: as §1
[3] = Effect on KNTC1 expression in human HCT-116 cells at 30 uM measured after 6 hrs by LC-MS/MS analysis relative to control; type: functional; outline: as §1
[4] = Effect on SQSTM1 expression in human HCT-116 cells at 15 uM measured after 6 hrs by LC-MS/MS analysis relative to control; type: functional; outline: as §1
[5] = Effect on GOLGA3 expression in human HCT-116 cells at 15 uM measured after 6 hrs by LC-MS/MS analysis relative to control; type: functional; outline: as §1
[6] = Effect on ZFAND1 expression in human HCT-116 cells at 15 uM measured after 6 hrs by LC-MS/MS analysis relative to control; type: functional; outline: as §1
[7] = Effect on LAMP1 expression in human HCT-116 cells at 15 uM measured after 6 hrs by LC-MS/MS analysis relative to control; type: functional; outline: as §1
[8] = Inhibition of yeast Cdc48 T532C mutant assessed as reduction in ATPase activity measured after 60 mins by biomol green reagent based assay; design: species or system Saccharomyces cerevisiae
Outline: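 Yeast Cdc48 ATPase activity with 200 μM ATP in Tris pH 7.4 buffer containing MgCl2, EDTA, TCEP and Triton X-100, 60 min at room temperature. Biomol Green read at 635 nm. Eight-dose titration; IC50 from six replicates.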

HCT-116 [9] = assay: Antiproliferative activity against human HCT-116 cells after 48 hrs by celltiter-glo luminescence assay; type: functional, cell-based; conditions: HCT-116, 48 h
[10] = Effect on EPPK1 expression in human HCT-116 cells at 15 uM measured after 6 hrs by LC-MS/MS analysis relative to control; type: functional; outline: as §1
[11] = Effect on CDK2AP1 expression in human HCT-116 cells at 30 uM measured after 6 hrs by LC-MS/MS analysis relative to control; type: functional; outline: as §1
[12] = biological target: T1, Transitional endoplasmic reticulum ATPase (Homo sapiens, UniProt P55072); assay: Inhibition of p97 in human HeLa cells assessed as reduction in proteasomal turnover of p97-dependent reporter substrate UbG76V-GFP incubated for 120 mins by GFP fluorescence imaging
Target sequence in this assay (P55072 whole entry): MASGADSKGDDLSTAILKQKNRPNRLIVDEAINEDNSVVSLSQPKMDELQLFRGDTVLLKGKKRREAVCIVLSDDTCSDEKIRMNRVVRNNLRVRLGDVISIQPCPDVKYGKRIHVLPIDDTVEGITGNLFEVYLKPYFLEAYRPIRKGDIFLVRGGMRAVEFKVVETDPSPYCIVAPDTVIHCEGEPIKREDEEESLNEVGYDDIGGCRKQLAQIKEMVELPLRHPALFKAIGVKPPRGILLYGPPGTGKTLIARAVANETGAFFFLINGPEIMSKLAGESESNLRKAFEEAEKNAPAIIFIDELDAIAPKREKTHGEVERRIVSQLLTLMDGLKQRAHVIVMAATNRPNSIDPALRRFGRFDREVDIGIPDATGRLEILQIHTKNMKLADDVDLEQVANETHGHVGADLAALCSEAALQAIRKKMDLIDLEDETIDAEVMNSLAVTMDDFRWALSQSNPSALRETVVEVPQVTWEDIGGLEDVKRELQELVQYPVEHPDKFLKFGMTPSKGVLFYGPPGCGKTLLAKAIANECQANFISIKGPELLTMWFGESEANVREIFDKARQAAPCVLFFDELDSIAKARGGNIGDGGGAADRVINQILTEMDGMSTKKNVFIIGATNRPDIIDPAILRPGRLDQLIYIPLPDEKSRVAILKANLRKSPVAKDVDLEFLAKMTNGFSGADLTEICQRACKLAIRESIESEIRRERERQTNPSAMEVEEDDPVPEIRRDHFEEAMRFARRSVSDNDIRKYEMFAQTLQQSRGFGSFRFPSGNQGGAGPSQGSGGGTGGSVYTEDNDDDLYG

[13] = Effect on CDK2AP1 expression in human HCT-116 cells at 15 uM measured after 6 hrs by LC-MS/MS analysis relative to control; type: functional; outline: as §1
[14] = Effect on AP2M1 expression in human HCT-116 cells at 30 uM measured after 6 hrs by LC-MS/MS analysis relative to control; type: functional; outline: as §1
[15] = Effect on BRIX1 expression in human HCT-116 cells at 15 uM measured after 6 hrs by LC-MS/MS analysis relative to control; type: functional; outline: as §1
[16] = Effect on STIM1 expression in human HCT-116 cells at 15 uM measured after 6 hrs by LC-MS/MS analysis relative to control; type: functional; outline: as §1
[17] = Effect on STIM1 expression in human HCT-116 cells at 30 uM measured after 6 hrs by LC-MS/MS analysis relative to control; type: functional; outline: as §1
[18] = Effect on BRCC3 expression in human HCT-116 cells at 30 uM measured after 6 hrs by LC-MS/MS analysis relative to control; type: functional; outline: as §1
[19] = biological target: T1, Transitional endoplasmic reticulum ATPase; assay: Inhibition of His6-tagged p97 (unknown origin) expressed in Escherichia coli BL21 (DE3) assessed as reduction in ATPase activity measured after 60 mins by biomol green reagent based assay
Outline: (§2)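 His6-p97 expressed in E. coli BL21(DE3), purified by Ni-NTA and gel filtration (500–600 kDa fractions, ≥95% pure). Phosphate read by Biomol Green at 635 nm. Eight-dose titrations; IC50 from six replicates. Thiol tests added DTT or cysteine during preincubation.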
Target sequence in this assay (P55072 whole entry): as above

[20] = Inhibition of proteasomal turnover of p97-independent ODD-luciferase reporter substrate in human HeLa cells incubated for 120 mins by luciferase reporter gene assay; type: functional, cell-based; conditions: 2 h
Outline: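 HeLa cells co-expressing UbG76V-GFP and ODD-Luc were seeded at 5000/well in clear DMEM with 2.5% FBS. They were pretreated with 4 μM MG132 for 60 min at 37 °C, washed with PBS, then given cycloheximide plus compound for 120 min at 37 °C and washed. GFP was read by high-content confocal imaging, then luminescence after 10 min with D-luciferin at r.t. IC50 was fitted from quadruplicates.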

[21] = biological target: T1, Transitional endoplasmic reticulum ATPase; assay: Inhibition of p97 (unknown origin) expressed in HEK293 cells co-expressing TCRalpha-GFP assessed as reduction in ERAD-dependent reporter substrate TCRalpha-GFP degradation at 10 uM incubated for 60 to 120 mins by immunoblotting analysis; type: cell-based; conditions: time lower 60.0 min, time upper […]
Outline: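 HEK293 cells stably expressing TCRα-GFP pretreated with 4 μM MG132 for 1 h and washed. Then incubated with 50 μM cycloheximide plus 10 μM compound for 60 or 120 min before harvest. Immunoblotted with anti-GFP, with anti-p97 as loading control.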
Target sequence in this assay (P55072 2-806 limits assumed): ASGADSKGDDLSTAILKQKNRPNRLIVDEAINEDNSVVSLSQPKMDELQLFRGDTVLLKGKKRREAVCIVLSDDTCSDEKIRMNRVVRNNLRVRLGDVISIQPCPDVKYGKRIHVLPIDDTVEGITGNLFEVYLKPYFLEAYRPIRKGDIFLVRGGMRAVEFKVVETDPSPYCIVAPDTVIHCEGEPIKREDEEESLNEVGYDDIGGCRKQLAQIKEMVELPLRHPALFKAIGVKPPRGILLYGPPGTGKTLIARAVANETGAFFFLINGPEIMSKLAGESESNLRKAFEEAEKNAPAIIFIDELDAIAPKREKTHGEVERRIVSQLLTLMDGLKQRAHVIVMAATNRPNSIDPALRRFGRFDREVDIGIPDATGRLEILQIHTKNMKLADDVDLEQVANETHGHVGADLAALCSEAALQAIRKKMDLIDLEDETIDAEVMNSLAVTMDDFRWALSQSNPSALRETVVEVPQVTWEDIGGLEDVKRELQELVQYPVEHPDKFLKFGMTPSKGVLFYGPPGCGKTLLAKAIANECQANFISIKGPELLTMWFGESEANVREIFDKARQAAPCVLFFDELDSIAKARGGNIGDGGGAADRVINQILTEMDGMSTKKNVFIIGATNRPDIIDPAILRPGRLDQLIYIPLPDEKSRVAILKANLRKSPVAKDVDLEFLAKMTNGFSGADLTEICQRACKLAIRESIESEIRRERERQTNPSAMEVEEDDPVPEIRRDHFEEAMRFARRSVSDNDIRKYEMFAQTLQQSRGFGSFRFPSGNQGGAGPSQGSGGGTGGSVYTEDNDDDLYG

HCT-116 [22] = assay: Antiproliferative activity against NMS-873-resistant human HCT-116 cells after 48 hrs by celltiter-glo luminescence assay; type: functional, cell-based
Outline: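 CellTiter-Glo viability in HCT116 lines carrying resistance mutations in p97 (CB-5083-resistant: D649A/T688A; NMS-873-resistant: A530T). Cells seeded at 750 or 3000/well within the linear range of a per-line standard curve, in DMEM with 5% FBS. Treated 24 h after seeding with eight three-fold dilutions for 48 h. IC50 from percent growth versus DMSO control; mean ± SEM of four replicate experiments.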

[23] = Effect on AUP1 expression in human HCT-116 cells at 15 uM measured after 6 hrs by LC-MS/MS analysis relative to control; type: functional; outline: as §1
[24] = Effect on BRIX1 expression in human HCT-116 cells at 30 uM measured after 6 hrs by LC-MS/MS analysis relative to control; type: functional; outline: as §1
[25] = Effect on KEAP1 expression in human HCT-116 cells at 30 uM measured after 6 hrs by LC-MS/MS analysis relative to control; type: functional; outline: as §1
[26] = biological target: Transitional endoplasmic reticulum ATPase (Homo sapiens, UniProt P55072, C522A); assay: Inhibition of His6-tagged p97 C522A mutant (unknown origin) expressed in Escherichia coli BL21 (DE3) assessed as reduction in ATPase activity measured after 60 mins by biomol green reagent based assay; outline: as §2
Sequence of Transitional endoplasmic reticulum ATPase (Homo sapiens, UniProt P55072, C522A) (P55072 2-806 C522A limits assumed): as the sequence (P55072 2-806 limits assumed) above, with C521A counted along it

[27] = Effect on SQSTM1 expression in human HCT-116 cells at 30 uM measured after 6 hrs by LC-MS/MS analysis relative to control; type: functional; outline: as §1

SMILES: C=CC(=O)Nc1ncnc2c1c(-c1ccccc1)nn2C(C)(C)C
- log2FC [1]: -0.46
- log2FC [2]: -0.33
- log2FC [3]: -0.87
- log2FC [4]: 0.42
- log2FC [5]: -0.36
- log2FC [6]: 0.49
- log2FC [7]: -0.59
- pIC50 [8]: 4.85
- pIC50 (HCT-116 [9]): 5.57
- log2FC [10]: 0.38
- log2FC [11]: -0.47
- pIC50 [12]: 5.80
- log2FC [13]: -0.48
- log2FC [14]: -0.38
- log2FC [15]: 0.52
- log2FC [16]: 1.49
- log2FC [17]: 1.65
- log2FC [18]: 0.83
- pIC50 [19]: 6.22
- pIC50 [20]: 4.46
- inhibition [21]: Active
- Activity (HCT-116 [22]): Active
- log2FC [23]: -0.39
- log2FC [24]: 0.7
- log2FC [25]: -1.03
- pIC50 [26]: 3.96
- log2FC [27]: 0.97
